Experimental data reported in ChEMBL document CHEMBL1124035, “1-Amino-substituted 4-methyl-5H-pyrido[4,3-b]indoles (gamma-carbolines) as tricyclic analogues of ellipticines: a new class of antineoplastic agents” (1988).

Columns and labels:
Mus musculus [1] = experiment: Median survival day in P388 cell line when a dose of 20 mg/kg administered intraperitoneally to mice; type: functional; details: route intraperitoneal
How it was run: (§1)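 P388 leukaemia in CDF1 hybrid mice, 10 per group. At D0, 10^6 viable cells were inoculated ip, followed by a single ip dose of drug in distilled water on D1. Weight change, median survival day, T/C (treated/control median survival × 100) and survivors at D30 were recorded. Controls were 20 mice.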

Mus musculus [2] = experiment: Median survival day of B16 melanoma infected mice, when a dose of 1.25 mg/kg administered intraperitoneally; details: route intraperitoneal
Mus musculus [3] = experiment: Survivors at day D32 when a dose of 50 mg/kg administered intravenously to mice (C38 adenocarcinoma cell lines) when tested in 10 mice; type: functional; details: route intravenous
How it was run: (§2)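 Hybrid BDF1 mice, 10 per test, were implanted sc with a standard 3-mm³ fragment of C38 colon adenocarcinoma. Drug was given iv either on D1 alone or on D2 and D9. Animals were followed per NCI (Geran) protocol.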

Mus musculus [4] = experiment: Antitumor activity against P388 cells at a dose of 20 mg/kg administered intraperitoneally to mice; type: functional; details: route intraperitoneal
Mus musculus [5] = experiment: Median survival day of B16 melanoma infected mice, when a dose of 2.5 mg/kg administered intraperitoneally; type: functional; details: route intraperitoneal
How it was run: (§3)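 B16 melanoma in hybrid BD F1 mice. At D0 each mouse was inoculated ip with 0.5 mL of homogenate made from 1 g of tumour in 10 mL of physiological serum. Compounds were given ip daily at the stated doses for 9 days (D1-9), with cis-platinum 0.5 mg/kg under the same schedule as positive control.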

Mus musculus [6] = experiment: Weight change in g when a dose of 10 mg/kg administered intraperitoneally to B16 melanoma infected mice; type: functional; details: route intraperitoneal
How it was run: (§4)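 Hybrid BDF1 mice were inoculated ip at D0 with 0.5 mL of B16 melanoma homogenate (1 g tumor in 10 mL physiological serum). Drug was given ip daily on days 1-9, with cis-platinum 0.5 mg/kg as positive control on the same schedule.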

Mus musculus [7] = experiment: Weight change in g at a dose of 50 mg/kg intravenous administration to P388 leukemia model; type: functional
How it was run: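 Mice (10 per group) were inoculated ip at D0 with 10^6 P388 leukemia cells and given a single iv dose at D1. Read-outs were weight change (g), median survival day, T/C % versus controls and survivors at D30.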

Mus musculus [8] = experiment: Survivors at day D38 when a dose of 50 mg/kg administered intravenously to C38 adenocarcinoma mice model on D1 when tested in 10 mice; type: functional; details: route intravenous; how it was run: as §2
Mus musculus [9] = experiment: Weight change in g when a dose of 10 mg/kg administered intraperitoneally to P388 leukemia infected mice; type: functional; details: route intraperitoneal
How it was run: (§5)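 P388 model with a single ip dose. Mice (10 per group) were inoculated ip at D0 with 10^6 P388 cells and given one ip drug dose at D1. Body-weight change (g), median survival day, T/C and survivors at D30 were recorded.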

Mus musculus [10] = experiment: Weight change in g when a dose of 20 mg/kg administered intraperitoneally to P388 leukemia infected mice; type: functional; details: route intraperitoneal; how it was run: as §5
Mus musculus [11] = experiment: Weight change in g when a dose of 2.5 mg/kg administered intraperitoneally to B16 melanoma infected mice; type: functional; details: route intraperitoneal; how it was run: as §4
Mus musculus [12] = experiment: Survivors at day 30 when a dose of 100 mg/kg administered intravenously to P388 (iv) to L1210 leukemia mice model; type: functional
Mus musculus [13] = experiment: Median survival day of L1210 (iv) to L1210 leukemia model when a dose of 20 mg/kg administered intravenously to mice; type: functional
How it was run: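 L1210 leukaemia in CDF1 hybrid male or female mice, 10 per group. At D0, 10^5 viable cells were inoculated ip, followed by a single iv dose on D1. Median survival day was recorded, and T/C was calculated as treated/control median survival × 100.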

Mus musculus [14] = experiment: Survivors at day 30 when a dose of 50 mg/kg administered intravenously to P388 leukemia mice model; 0/10; type: functional; details: route intravenous
Mus musculus [15] = experiment: Survivors at day 30 when a dose of 40 mg/kg to P388 leukemia model; 1/10; type: functional
Mus musculus [16] = experiment: Median survival day of B16 melanoma infected mice when a dose of 2.5 mg/kg administered intraperitoneally; type: functional; details: route intraperitoneal; how it was run: as §3
Mus musculus [17] = experiment: Weight change in g when a dose of 10 mg/kg administered intraperitoneally B16 melanoma infected mice; type: functional; details: route intraperitoneal; how it was run: as §4
Mus musculus [18] = experiment: Survivors at day 60 when a dose of 2.5 mg/kg to B16 melanoma infected mice; 0/10
Mus musculus [19] = experiment: Survivors at day 60 when a dose of 10 mg/kg to B16 melanoma infected mice; 0/10
Mus musculus [20] = experiment: Antitumor activity against C38 adenocarcinoma cells at a dose of 75 mg/kg administered intravenously to mice; tumor volume at D32 (T/C); type: functional, MC-38; details: route intravenous
How it was run: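 Hybrid BD F1 mice, 10 per group, were implanted sc with a standard 3-mm3 C38 colon adenocarcinoma fragment. Drugs were given iv at the stated doses on D1 or on D2 + D9. Read-out was tumor size in treated versus control mice (T/C) at the day stated.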

Mus musculus [21] = experiment: Antitumor activity against P388 cells at a dose of 40 mg/kg administered intraperitoneally to P388 leukemia model; type: functional; details: route intraperitoneal
How it was run: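 Mice were inoculated ip with 10^6 P388 leukemia cells at D0, then given a single ip drug dose on D1. Weight change was recorded. T/C % = median survival day of treated / controls × 100; survivors counted at D30; 10 mice per dose group, 20 controls.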

Mus musculus [22] = experiment: Survivors at day 30 when a dose of 80 mg/kg to P388 leukemia model; 0/10; type: functional
Mus musculus [23] = experiment: Weight change in g when a dose of 20 mg/kg administered intraperitoneally in B-16 melanoma infected mice; type: functional; details: route intraperitoneal; how it was run: as §4
Mus musculus [24] = experiment: Survivors at day 60 when a dose of 2.5 mg/kg to B16 melanoma infected mice; 0/10; type: functional
Mus musculus [25] = experiment: Antitumor activity against P388 leukemia in mice at a dose of 30 mg/kg administered intraperitoneally for 5 days; type: functional, organism-based; design: dose 30 mg/kg
How it was run: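 CDF1 hybrid male or female mice, 10 per group, were inoculated ip on day 0 with 10^6 viable P388 leukemia cells. Drug in distilled water was given ip (0.1 mL/10 g body weight) daily on days 1-5, with vehicle, 5-fluorouracil and BD 84 controls given the same way. T/C = median survival of treated/controls × 100; T/C > 128% counted as significant.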

Mus musculus [26] = experiment: Weight change in g when a dose of 80 mg/kg administered intraperitoneally to P388 leukemia model; details: route intraperitoneal
Mus musculus [27] = experiment: Weight change in g when a dose of 5 mg/kg administered intraperitoneally in B-16 melanoma infected mice; type: functional; details: route intraperitoneal; how it was run: as §4
Mus musculus [28] = experiment: Median survival day in P388 leukemia model when a dose of 40 mg/kg administered intraperitoneally; type: functional; details: route intraperitoneal; how it was run: as §1
Mus musculus [29] = experiment: Antitumor activity against P388 leukemia in mice at a dose of 20 mg/kg administered intraperitoneally for 5 days; type: functional; details: route intraperitoneal
How it was run: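 CDF1 hybrid male or female mice, 10 per group, were inoculated ip with 10^6 viable P388 cells on day 0. Drugs in distilled water were given ip (0.1 mL/10 g body weight) daily D1-5. Vehicle, 5-fluorouracil and BD 84 were given the same way. T/C = median survival day of treated / controls × 100; T/C > 128% was significant; cures counted at D60.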

Cc1cnc(NCCCN(C)C)c2c3cc(O)ccc3n(C)c12
Median survival day (Mus musculus [1]): 18.75 | Median survival day (Mus musculus [2]): 29.75 | Survivors (Mus musculus [3]): 10 | T/C (Mus musculus [4]): 164% | Median survival day (Mus musculus [5]): 32.6 | Weight change (Mus musculus [6]): -1.9 g | Weight change (Mus musculus [7]): 0.5 g | Survivors (Mus musculus [8]): 10 | Weight change (Mus musculus [9]): -1.4 g | Weight change (Mus musculus [10]): -2.5 g | Weight change (Mus musculus [11]): 0.1 g | Survivors (Mus musculus [12]): 4 | Median survival day (Mus musculus [13]): 14

CCN(CC)CCCNc1ncc(C)c2c1c1cc(O)ccc1n2C
Survivors (Mus musculus [14]): 0 | Survivors (Mus musculus [15]): 1 | Median survival day (Mus musculus [16]): 35.25 | Weight change (Mus musculus [17]): -1 g | Survivors (Mus musculus [18]): 0 | Survivors (Mus musculus [19]): 0 | Tumor volume (Mus musculus [20]): 13% | T/C (Mus musculus [21]): 202%

CCN(CC)CCCNc1[nH]cc(C)c2nc3ccc(O)cc3c1-2
Survivors (Mus musculus [22]): 0 | Weight change (Mus musculus [23]): -0.8 g | Survivors (Mus musculus [24]): 0 | T/C (Mus musculus [25]): Toxic | Weight change (Mus musculus [26]): -1.7 g | Weight change (Mus musculus [27]): -0.1 g | Median survival day (Mus musculus [28]): 15.9 | T/C (Mus musculus [29]): 238%
